Experimental data taken from publication PMC12024519 (Science Advances, 2025).
One block for each compound: values may come before it.

How the values were obtained:
EZH2 = test: AKT-mediated phosphorylation of EZH2, phospho-AKT substrate antibody; type: cell-based, Human; details: 5 μM I-BRD9, 16 h, HEK293T transfected with HA-EZH2
Outline: (§1)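 Cells grown in DMEM with 10% FBS, penicillin/streptomycin, at 37°C and 5% CO2; HEK293T transfected with Lipofectamine/Plus. Cells rinsed in ice-cold PBS and lysed in Triton buffer (40 mM Hepes pH 7.4, 150 mM NaCl, 1% Triton X-100) or EBC buffer (50 mM Tris pH 7.5, 0.5% NP-40) with protease/phosphatase inhibitors. 1000–3000 μg lysate incubated with agarose-conjugated antibody 3–4 h at 4°C; beads washed five times in NETN; SDS-PAGE immunoblot.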

MDA-MB-231 cells [1] = test: RNA-seq of treated MDA-MB-231 cells; type: cell-based, human; details: for shared down-regulated genes (I-BRD9 and ipatasertib) / shared up-regulated genes (I-BRD9 and ipatasertib): 5 μM I-BRD9 or 1 μM ipatasertib, Q value < 0.05; for hallmark gene sets significantly enriched among the 186 shared genes: MSigDB, genes shared by I-BRD9 and ipatasertib; for common down-regulated genes significantly marked by H3K27me3: of 116 genes common to I-BRD9 and ipatasertib, epidecodeR
[2] = test system: BRD9 and AKT1 interaction; test: co-immunoprecipitation of Myc-BRD9 and HA-AKT1 in HEK293T cells; type: cell-based, Human; details: 5 μM, 24 hours
AKT1 PH and KD domains = test: interaction of AKT1 PH and KD domains in HEK293T cells; type: cell-based, Human; details: 5 μM I-BRD9, 16 h
MDA-MB-231 cells [3] = test: RT-qPCR of select common genes in MDA-MB-231 cells; type: cell-based; details: n = 3 biological replicates
BRD9-BD = test: in vitro biotin-peptide pull-down with GST-BRD9-BD; type: binding; details: immunoblot; for relative affinity of BRD9-BD for R391me2s vs H4R3me2s: biotin-labeled peptides, pull-down with GST-BRD9-BD
AKT [4] = test: immunoblot of AKT activation; type: cell-based; details: 5 μM I-BRD9, MDA-MB-231, indicated times
Outline: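 MDA-MB-231 cells kept in DMEM with 10% FBS, penicillin/streptomycin, 37°C, 5% CO2. After treatment, cells washed with ice-cold PBS and lysed in Triton or EBC buffer containing protease/phosphatase inhibitors. Protein quantified by Bio-Rad assay; equal lysate amounts run on SDS-PAGE and transferred to PVDF. Blots probed with pT308-AKT, pS473-AKT, pan-AKT, pGSK-3β and GSK-3β antibodies diluted 1:1000–1:10,000 in TBST/5% milk.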

H3K27me3 = test: immunoblot of H3K27me3; type: cell-based
Tudor domain of SMN = test: biotin-peptide pull-down with GST-SMN-Tudor; type: binding; details: compared to BRD9-BD, immunoblot
BRD9-3Mut = test: biotin-peptide pull-down with Myc-BRD9-3Mut; type: binding; details: Myc-BRD9-3Mut from HEK293T WCL; immunoblot
Tudor domain of SND1 = test: biotin-peptide pull-down with GST-SND1-Tudor; type: binding; details: compared to BRD9-BD, immunoblot
[5] = test system: BRD9 interaction with AKT1; test: co-immunoprecipitation of BRD9 and AKT1 in MDA-MB-231 cells; type: cell-based; details: 0.1 μM, 16 hours
Outline: as §1

AKT [6] = test: immunoblot of AKT phosphorylation in HEK293T cells; type: cell-based, Human; details: 0.1 μM, 0-6 h
SMARCA2/4 = test: immunoblot of SMARCA2/4 depletion; type: cell-based; details: 0.1 μM, 16 hours, MDA-MB-231
Outline: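 Cells grown at 37°C, 5% CO2 with 10% FBS: MDA-MB-231 and MCF-7 in DMEM, BT-549 and T-47D in RPMI 1640. After washing in ice-cold PBS, cells were lysed in Triton (pH 7.4) or EBC (pH 7.5) buffer with protease and phosphatase inhibitors. Equal protein was resolved by SDS-PAGE, transferred to PVDF and probed with primary antibodies at 1:1000–1:10,000 in TBST/5% milk.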

Compound: CCn1cc(-c2cccc(C(F)(F)F)c2)c2sc(C(=N)NC3CCS(=O)(=O)CC3)cc2c1=O [I-BRD9]
AKT-mediated phosphorylation of EZH2 (EZH2): largely blocked AKT-mediated phosphorylation of EZH2
shared down-regulated genes (I-BRD9 and ipatasertib) (MDA-MB-231 cells [1]; 16 hours): 116 genes
shared up-regulated genes (I-BRD9 and ipatasertib) (MDA-MB-231 cells [1]; 16 hours): 70 genes
hallmark gene sets significantly enriched among the 186 shared genes (MDA-MB-231 cells [1]): Nine
common down-regulated genes significantly marked by H3K27me3 (MDA-MB-231 cells [1]): Seventy-five
effect on BRD9 and AKT1 interaction in cells [2]: markedly impaired BRD9 and AKT1 interaction in cells
interaction between PH and KD domains, I-BRD9 (AKT1 PH and KD domains): enhance the interaction between the PH and KD domains
mRNA of shared genes in hallmark pathways, I-BRD9 (MDA-MB-231 cells [3]; 5 μM I-BRD9, 16 hours): transcriptionally repressed
effect on AKT1-R391me2s peptide binding of BRD9-BD in vitro (BRD9-BD; 5 μM I-BRD9, pull-down): blocked the AKT1-R391me2s peptide binding of BRD9-BD in vitro
AKT activation, I-BRD9 (AKT [4]): diminished AKT activation in a time-dependent manner
H3K27me3, I-BRD9 combined with AKT1 depletion (H3K27me3; 5 μM I-BRD9, 16 h, AKT1-depleted MDA-MB-231): did not further induce H3K27me3
H3K27me3 induction by I-BRD9 upon overexpression of myr-AKT1 (H3K27me3; 5 μM I-BRD9, 16 h, MDA-MB-231 stably expressing Myr-AKT1 (fig. S6J)): largely suppressed H3K27me3 induction
H3K27me3 signal, I-BRD9 (H3K27me3; MDA-MB-231 (Fig. 5D) and MDA-MB-436 (0, 1, 5 μM, fig. S6C), 16 h): markedly enhanced H3K27me3 signal

Compound: O=c1cc(N2CCOCC2)oc2c(-c3ccccc3)cccc12 [LY294002]
H3K27me3 level, LY294002 (H3K27me3; 0, 10, 20 μM, 16 h, MDA-MB-231): elevated

Compound: Nc1cc(C(F)(F)F)c(-c2cc(N3CCOCC3)nc(N3CCOCC3)n2)cn1 [BKM120]
H3K27me3 level, BKM120 (H3K27me3; 0, 1, 5 μM, 16 h, MDA-MB-231): elevated

Compound: CC(C)NC[C@@H](C(=O)N1CCN(c2ncnc3c2[C@H](C)C[C@H]3O)CC1)c1ccc(Cl)cc1 [ipatasertib]
share of AKT-down-regulated genes that are common with I-BRD9 (MDA-MB-231 cells [1]; 1 μM ipatasertib, 16 hours): 59%
share of AKT-up-regulated genes that are common with I-BRD9 (MDA-MB-231 cells [1]; 1 μM ipatasertib, 16 hours): 32%
shared down-regulated genes (I-BRD9 and ipatasertib) (MDA-MB-231 cells [1]; 16 hours): 116 genes
shared up-regulated genes (I-BRD9 and ipatasertib) (MDA-MB-231 cells [1]; 16 hours): 70 genes
hallmark gene sets significantly enriched among the 186 shared genes (MDA-MB-231 cells [1]): Nine
common down-regulated genes significantly marked by H3K27me3 (MDA-MB-231 cells [1]): Seventy-five
mRNA of shared genes in hallmark pathways, ipatasertib (MDA-MB-231 cells [3]; 1 μM ipatasertib, 16 hours): transcriptionally repressed
H3K27me3 level, ipatasertib (H3K27me3; 0, 1, 5 μM, 16 h, MDA-MB-231): elevated

binding of Tudor domain of SMN to R391me2s (Tudor domain of SMN): much weaker or no binding
binding of BRD9-3Mut to AKT1-R391me2s peptide (BRD9-3Mut): incapable of binding
binding of Tudor domain of SND1 to R391me2s (Tudor domain of SND1): much weaker or no binding
Compound: Biotin-Ahx-GLLKKDPKQ(Rme2s)LGGGSEDA [R391me2s]
relative affinity of BRD9-BD for R391me2s vs H4R3me2s (BRD9-BD): greater affinity for R391me2s than H4R3me2s

Compound: Cc1ncsc1-c1ccc([C@H](C)NC(=O)[C@@H]2C[C@@H](O)CN2C(=O)[C@@H](NC(=O)CN2CCN(c3cc(-c4ccccc4O)nnc3N)CC2)C(C)(C)C)cc1 [AU-15330]
effect on BRD9 interaction with AKT1 [5]: minimal effects on BRD9 interaction with AKT1
AKT phosphorylation, AU-15330 (AKT [6]): minor effects
depletion of SMARCA2/4 (SMARCA2/4): depletion of SMARCA2/4
H3K27me3, AU-15330 (H3K27me3; 0.1 μM, 0-6 h, HEK293T): minor effects

Compound: CC[C@H](C)n1cc(C)c2c(C(=O)NCc3c(C)cc(C)[nH]c3=O)cc(-c3ccc(N4CCNCC4)nc3)cc21 [GSK126]
transcription of common genes of BRD9 and AKT (MDA-MB-231 cells [3]; 5 μM GSK126, 48 hours): increased the transcription of common genes of BRD9 and AKT
effect on H3K27me3 elevation caused by loss of BRD9 (H3K27me3; 5 μM GSK126, 16 h, MDA-MB-231, sgBRD9): completely blocked
effect on I-BRD9-enhanced H3K27me3 (H3K27me3; GSK126 with I-BRD9, 16 h, MDA-MB-231 (fig. S6D)): suppressed

Compound: H4R3me2s: Biotin-H4R3me2s peptide, ANASPEC AS-65424
relative affinity of BRD9-BD for R391me2s vs H4R3me2s (BRD9-BD): greater affinity for R391me2s than H4R3me2s
